Reference: ChEMBL document CHEMBL3853331, “Preparation, Antiepileptic Activity, and Cardiovascular Safety of Dihydropyrazoles as Brain-Penetrant T-Type Calcium Channel Blockers” (J Med Chem, 2016)
Converted amounts (≈) assume the structure as drawn.

Assays:
[1] = target: Voltage-dependent T-type calcium channel subunit alpha-1H (Homo sapiens, UniProt O95180); test: Inhibition of recombinant T-type calcium channel Cav3.2 (unknown origin) expressed in HEK293 cells assessed as inhibition of CaCl2-induced calcium influx preincubated for 3 mins prior CaCl2 addition by Fluo-4-AM dye-based FLIPR assay; type: cell-based
Chain of Voltage-dependent T-type calcium channel subunit alpha-1H (O95180 whole entry): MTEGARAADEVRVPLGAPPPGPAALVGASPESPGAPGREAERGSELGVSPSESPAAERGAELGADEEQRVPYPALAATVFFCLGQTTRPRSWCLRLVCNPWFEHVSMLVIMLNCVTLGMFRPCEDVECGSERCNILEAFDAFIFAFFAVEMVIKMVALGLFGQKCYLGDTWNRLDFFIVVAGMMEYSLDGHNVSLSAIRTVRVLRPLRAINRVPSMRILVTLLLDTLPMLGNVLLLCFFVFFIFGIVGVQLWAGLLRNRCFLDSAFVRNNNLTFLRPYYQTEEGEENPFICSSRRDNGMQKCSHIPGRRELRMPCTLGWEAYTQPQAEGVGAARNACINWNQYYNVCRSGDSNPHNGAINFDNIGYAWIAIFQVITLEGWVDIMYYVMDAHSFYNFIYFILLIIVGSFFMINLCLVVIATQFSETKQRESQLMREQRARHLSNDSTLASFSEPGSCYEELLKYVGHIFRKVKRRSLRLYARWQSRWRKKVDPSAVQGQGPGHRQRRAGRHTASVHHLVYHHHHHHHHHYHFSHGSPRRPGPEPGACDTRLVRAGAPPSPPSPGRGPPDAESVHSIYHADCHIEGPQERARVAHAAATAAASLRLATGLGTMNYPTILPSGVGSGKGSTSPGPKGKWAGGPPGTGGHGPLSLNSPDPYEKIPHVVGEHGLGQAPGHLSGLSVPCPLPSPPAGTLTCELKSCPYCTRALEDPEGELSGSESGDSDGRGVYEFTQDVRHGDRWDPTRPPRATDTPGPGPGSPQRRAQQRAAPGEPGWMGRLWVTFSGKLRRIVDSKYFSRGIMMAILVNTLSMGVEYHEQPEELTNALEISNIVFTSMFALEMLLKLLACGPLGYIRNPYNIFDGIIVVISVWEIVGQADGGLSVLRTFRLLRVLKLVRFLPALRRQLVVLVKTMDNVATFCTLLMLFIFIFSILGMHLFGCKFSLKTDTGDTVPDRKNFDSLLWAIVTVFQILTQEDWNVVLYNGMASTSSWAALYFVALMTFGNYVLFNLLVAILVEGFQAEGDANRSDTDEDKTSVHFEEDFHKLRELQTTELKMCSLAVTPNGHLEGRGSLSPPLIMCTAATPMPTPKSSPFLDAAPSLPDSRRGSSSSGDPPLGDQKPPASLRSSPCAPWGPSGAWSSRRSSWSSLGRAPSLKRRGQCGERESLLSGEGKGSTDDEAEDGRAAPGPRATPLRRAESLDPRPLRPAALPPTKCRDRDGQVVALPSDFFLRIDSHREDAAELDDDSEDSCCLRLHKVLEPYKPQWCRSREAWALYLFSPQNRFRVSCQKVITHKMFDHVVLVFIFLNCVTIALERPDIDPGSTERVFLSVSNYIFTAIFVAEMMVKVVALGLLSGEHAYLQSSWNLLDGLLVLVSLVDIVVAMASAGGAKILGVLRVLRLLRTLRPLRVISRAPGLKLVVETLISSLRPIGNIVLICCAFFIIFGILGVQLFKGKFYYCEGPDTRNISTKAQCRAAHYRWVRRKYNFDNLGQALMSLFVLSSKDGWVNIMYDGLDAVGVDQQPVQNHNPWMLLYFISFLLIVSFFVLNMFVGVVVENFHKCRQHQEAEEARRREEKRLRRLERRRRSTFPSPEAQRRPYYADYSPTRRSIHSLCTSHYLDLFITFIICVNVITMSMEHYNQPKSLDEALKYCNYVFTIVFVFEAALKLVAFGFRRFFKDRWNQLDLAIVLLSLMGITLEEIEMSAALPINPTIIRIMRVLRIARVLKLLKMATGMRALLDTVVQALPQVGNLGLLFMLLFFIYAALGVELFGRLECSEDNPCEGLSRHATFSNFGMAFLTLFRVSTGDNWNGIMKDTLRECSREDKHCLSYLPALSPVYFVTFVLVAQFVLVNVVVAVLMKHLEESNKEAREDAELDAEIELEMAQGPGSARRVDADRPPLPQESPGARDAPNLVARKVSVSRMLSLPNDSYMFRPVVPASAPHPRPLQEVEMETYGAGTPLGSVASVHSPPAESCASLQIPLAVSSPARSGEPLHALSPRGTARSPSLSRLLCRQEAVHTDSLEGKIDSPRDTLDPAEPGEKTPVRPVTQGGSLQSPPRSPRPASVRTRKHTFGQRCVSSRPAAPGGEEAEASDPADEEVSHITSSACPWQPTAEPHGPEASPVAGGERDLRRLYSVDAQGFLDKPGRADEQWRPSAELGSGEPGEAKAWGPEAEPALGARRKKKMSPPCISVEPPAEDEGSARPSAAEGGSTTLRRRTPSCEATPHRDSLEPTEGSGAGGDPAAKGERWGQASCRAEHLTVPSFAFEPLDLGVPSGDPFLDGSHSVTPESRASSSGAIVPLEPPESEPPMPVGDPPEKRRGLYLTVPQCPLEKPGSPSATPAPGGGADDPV
Summary of the method: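 HEK293 cells stably expressing Cav3.2, plated overnight at 37°C, loaded 1 h at 37°C with 3 µM Fluo-4-AM in HBSS/Hepes pH 7.4, then washed. Compound in TEAC buffer (100 mM tetraethylammonium chloride, pH 7.2), 3-fold series from 10 µM to 0.05 nM, 3 min before CaCl2 to a final 10 mM. IC50 fitted sigmoidally to the fluorescence AUC against vehicle signal; mean of at least two independent experiments.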

[2] = Aqueous solubility of the compound at pH 4 by UV-HPLC method; type: physicochemical
Summary of the method: (§1)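 Compound dispensed from a 10 mM DMSO stock and the solvent evaporated. Residue stirred 24 h at room temperature in buffer: citrate (55 mM) pH 4.0 or phosphate (67 mM) pH 7.0. Mixture filtered by centrifugation. Filtrate concentration measured by HPLC-UV against calibration solutions.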

[3] = target: Voltage-dependent L-type calcium channel subunit alpha-1C (Homo sapiens, UniProt Q13936); test: Inhibition of recombinant […] calcium channel Cav1.2 (unknown origin) expressed in HEK293 cells assessed as inhibition of Kcl-induced calcium influx preincubated for 3 mins prior CaCl2 addition by Fluo-4-AM dye-based FLIPR assay; type: cell-based
Chain of Voltage-dependent L-type calcium channel subunit alpha-1C (Q13936 whole entry): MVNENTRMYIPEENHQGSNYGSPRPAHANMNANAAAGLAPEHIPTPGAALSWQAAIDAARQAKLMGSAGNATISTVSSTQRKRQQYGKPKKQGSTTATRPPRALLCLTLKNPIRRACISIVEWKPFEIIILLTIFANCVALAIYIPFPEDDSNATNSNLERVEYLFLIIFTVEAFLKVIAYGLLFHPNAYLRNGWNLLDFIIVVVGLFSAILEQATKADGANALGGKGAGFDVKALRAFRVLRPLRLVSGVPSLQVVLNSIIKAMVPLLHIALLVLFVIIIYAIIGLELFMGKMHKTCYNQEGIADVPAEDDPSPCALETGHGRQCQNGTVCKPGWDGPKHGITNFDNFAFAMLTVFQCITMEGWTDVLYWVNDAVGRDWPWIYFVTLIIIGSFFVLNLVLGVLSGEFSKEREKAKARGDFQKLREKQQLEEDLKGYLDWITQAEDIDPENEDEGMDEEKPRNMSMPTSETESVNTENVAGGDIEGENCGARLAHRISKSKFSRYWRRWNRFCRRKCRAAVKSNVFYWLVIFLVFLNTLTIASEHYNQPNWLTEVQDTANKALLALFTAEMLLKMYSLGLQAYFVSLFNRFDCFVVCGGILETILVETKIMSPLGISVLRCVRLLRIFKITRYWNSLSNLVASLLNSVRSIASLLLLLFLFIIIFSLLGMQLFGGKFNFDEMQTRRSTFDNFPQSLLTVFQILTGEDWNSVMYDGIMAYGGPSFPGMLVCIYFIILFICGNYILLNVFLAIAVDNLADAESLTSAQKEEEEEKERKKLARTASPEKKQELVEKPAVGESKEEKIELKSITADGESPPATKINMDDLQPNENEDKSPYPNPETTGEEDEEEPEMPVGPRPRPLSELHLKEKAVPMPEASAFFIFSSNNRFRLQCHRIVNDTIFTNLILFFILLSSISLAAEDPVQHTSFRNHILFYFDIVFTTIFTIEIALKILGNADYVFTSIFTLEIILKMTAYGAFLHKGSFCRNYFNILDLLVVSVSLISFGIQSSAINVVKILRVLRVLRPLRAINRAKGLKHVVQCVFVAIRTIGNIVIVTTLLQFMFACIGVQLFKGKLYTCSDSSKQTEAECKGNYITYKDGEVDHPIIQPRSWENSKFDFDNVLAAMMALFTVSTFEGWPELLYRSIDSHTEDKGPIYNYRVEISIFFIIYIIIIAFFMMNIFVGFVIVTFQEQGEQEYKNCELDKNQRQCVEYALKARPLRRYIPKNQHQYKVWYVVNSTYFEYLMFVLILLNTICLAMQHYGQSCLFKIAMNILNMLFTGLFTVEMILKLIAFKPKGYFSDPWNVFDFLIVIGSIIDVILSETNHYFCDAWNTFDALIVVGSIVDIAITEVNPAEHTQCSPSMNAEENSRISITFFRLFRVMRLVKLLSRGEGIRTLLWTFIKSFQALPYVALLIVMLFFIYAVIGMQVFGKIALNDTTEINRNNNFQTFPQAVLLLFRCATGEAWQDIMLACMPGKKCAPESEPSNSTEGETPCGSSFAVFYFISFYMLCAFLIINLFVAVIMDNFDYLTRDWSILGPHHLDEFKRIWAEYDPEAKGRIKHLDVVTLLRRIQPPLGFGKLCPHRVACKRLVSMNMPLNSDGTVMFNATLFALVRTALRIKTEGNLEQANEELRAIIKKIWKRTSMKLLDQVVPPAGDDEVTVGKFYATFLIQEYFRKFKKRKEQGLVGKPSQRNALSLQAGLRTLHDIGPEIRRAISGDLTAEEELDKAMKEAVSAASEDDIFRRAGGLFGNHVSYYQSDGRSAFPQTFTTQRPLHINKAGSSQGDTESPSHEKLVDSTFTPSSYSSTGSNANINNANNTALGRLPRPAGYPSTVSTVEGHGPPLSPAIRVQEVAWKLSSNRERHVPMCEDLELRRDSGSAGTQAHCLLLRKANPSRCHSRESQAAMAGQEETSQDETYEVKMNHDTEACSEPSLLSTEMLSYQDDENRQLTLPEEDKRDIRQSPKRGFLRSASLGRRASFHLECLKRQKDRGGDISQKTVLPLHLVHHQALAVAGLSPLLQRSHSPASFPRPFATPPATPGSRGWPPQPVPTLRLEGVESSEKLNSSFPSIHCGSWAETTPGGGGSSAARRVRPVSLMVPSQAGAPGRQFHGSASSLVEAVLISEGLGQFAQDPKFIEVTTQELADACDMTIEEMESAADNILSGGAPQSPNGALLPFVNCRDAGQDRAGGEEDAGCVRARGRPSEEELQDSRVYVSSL
Summary of the method: (§2)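 HEK293 cells stably expressing the channel, seeded overnight and loaded 1 h at 37°C with 3 µM Fluo-4-AM. Compounds given as a 3-fold dilution series from 10 µM to 0.05 nM and incubated 3 min. For T-type channels, dilutions in TEAC buffer and stimulation with 10 mM final CaCl2. For Cav1.2, dilutions in assay buffer and stimulation with 20 mM final KCl. IC50 from area under the fluorescence trace against vehicle; mean of at least two experiments.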

[4] = Aqueous solubility of the compound at pH 7 by UV-HPLC method; type: physicochemical; summary of the method: as §1
[5] = target: Voltage-dependent T-type calcium channel subunit alpha-1I (Homo sapiens, UniProt Q9P0X4); test: Inhibition of T-type calcium channel Cav3.3 (unknown origin) expressed in HEK293 cells assessed as calcium influx by Fluo-4-AM dye-based FLIPR assay; type: cell-based; summary of the method: as §2
[6] = target: Voltage-dependent T-type calcium channel subunit alpha-1G (Homo sapiens, UniProt O43497); test: Inhibition of T-type calcium channel Cav3.1 (unknown origin) expressed in HEK293 cells assessed as calcium influx by Fluo-4-AM dye-based FLIPR assay; type: cell-based; summary of the method: as §2
[7] = target: Voltage-gated inwardly rectifying potassium channel KCNH2 (Homo sapiens, UniProt Q12809); test: Inhibition of human ERG expressed in CHO cells assessed as potassium tail current measured at -40 mV holding potential after 3 mins by QPatch clamp assay; type: cell-based
Summary of the method: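 CHO cells stably expressing hERG, automated QPatch recording. 500-ms depolarization to +20 mV from a holding potential of -80 mV. K+ tail current measured at -40 mV. Effect read 3 min after application.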

MDR1 [8] = test: Apparent permeability across apical to basolateral side in MDCK cells expressing MDR1 (unknown origin) at 1 uM; type: ADME, cell-based, Canis lupus familiaris; conditions: dog
Summary of the method: (§3)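 MDR1-transfected MDCK cell monolayers. Compound tested at 1 µM. Apparent permeability measured in both directions, apical to basolateral and basolateral to apical. Efflux ratio taken from the two directional permeabilities.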

MDR1 [9] = test: Apparent permeability across basolateral to apical side in MDCK cells expressing MDR1 (unknown origin) at 1 uM; type: ADME, cell-based, Canis lupus familiaris; conditions: dog; summary of the method: as §3
MDR1 [10] = test: Efflux ratio of permeability in MDCK cells expressing MDR1 (unknown origin); type: ADME, cell-based, Canis lupus familiaris; conditions: dog; summary of the method: as §3

SMILES | IC50 [1] | IC50 [3] | other results
COc1ccc(NC(=O)N2N=C(c3ccc(Br)cc3)CC2c2ccc(F)cc2)cc1 (stereo not given) | 447 nM | > 10 µM | solubility [2]: < 1 µg/mL; solubility [4]: < 1 µg/mL
Cc1ccc(C2(CCN3CCOCC3)CC(c3ccccc3)=NN2C(=O)Nc2ccc(F)cc2)cc1 (stereo not given) | 430 nM | 5.9 µM | solubility [2]: 371 µg/mL (≈ 762 µM); solubility [4]: 1 µg/mL (≈ 2.06 µM)
CC(C)c1ccc(CC(=O)N[C@H](C)c2ccc(OCC(F)(F)F)cn2)cc1 [SUVECALTAMIDE] | 8.2 nM | – | IC50 [5]: 1.5 nM; IC50 [6]: 1.2 nM
Cc1ccc(C2(CCO)CC(c3ccncc3)=NN2C(=O)Nc2ccc(F)cc2)cc1 (stereo not given) | 330 nM | 8.6 µM | solubility [2]: 193 µg/mL (≈ 461 µM); solubility [4]: 35 µg/mL (≈ 83.6 µM)
CC(C)NC(=O)N1N=C(c2ccc(Br)cc2)CC1c1ccc(F)cc1 (stereo not given) | 382 nM | 2.36 µM | –
O=C(Nc1cccc(F)c1)N1N=C(c2ccc(Br)cc2)CC1c1ccc(F)cc1 (stereo not given) | 46 nM | > 10 µM | IC50 [7]: > 10 µM
O=C(Nc1ccc(F)cc1)N1N=C(c2ccncc2)C[C@@H]1c1ccc(F)cc1 | 320 nM | 7.8 µM | –
O=C(Nc1ccccc1)N1N=C(c2ccc(Br)cc2)CC1c1ccc(F)cc1 (stereo not given) | 68 nM | > 10 µM | IC50 [7]: > 10 µM
CS(=O)(=O)c1ccc(C2(CCO)CC(c3ccccc3)=NN2C(=O)Nc2ccc(F)cc2)cc1 (stereo not given) | 420 nM | > 10 µM | Papp A→B at 1 µM (MDR1 [8]): 0.6 ×10⁻⁶ cm/s; Papp B→A at 1 µM (MDR1 [9]): 62 ×10⁻⁶ cm/s; efflux ratio (MDR1 [10]): 104
O=C(Nc1ccncc1)N1N=C(c2ccccc2)CC1c1ccc(F)cc1 (stereo not given) | 202 nM | 3.09 µM | –
CS(=O)(=O)c1ccc(C2CC(c3ccncc3)=NN2C(=O)Nc2ccc(F)cc2)cc1 (stereo not given) | 410 nM | > 10 µM | –
COc1ccc([C@@]2(CCO)CC(c3cccnc3)=NN2C(=O)Nc2ccc(Br)cc2)cc1 | > 10000 nM | – | –
Fc1ccc(NC(=S)N2N=C(c3ccc(Br)cc3)CC2c2ccc(F)cc2)cc1 (stereo not given) | 281 nM | > 10 µM | –
COCCOc1ccc(C2(CCO)CC(c3ccccc3)=NN2C(=O)Nc2ccc(F)cc2)cc1 (stereo not given) | 60 nM | 6.3 µM | solubility [2]: 8 µg/mL (≈ 16.8 µM); solubility [4]: 8 µg/mL (≈ 16.8 µM)
O=C(Nc1ccc(F)cc1)N1N=C(c2ccccc2)CC1c1ccc(F)cc1 (stereo not given) | 25 nM | > 10 µM | solubility [2]: < 1 µg/mL; solubility [4]: < 1 µg/mL
CCc1ccc(NC(=O)N2N=C(c3ccc(Br)cc3)CC2c2ccc(F)cc2)cc1 (stereo not given) | 613 nM | > 10 µM | –
O=C(Nc1ccccn1)N1N=C(c2ccc(Br)cc2)CC1c1ccc(F)cc1 (stereo not given) | 393 nM | 2.18 µM | –
O=C(NCCc1ccccc1)N1N=C(c2ccc(Br)cc2)CC1c1ccc(F)cc1 (stereo not given) | 420 nM | 1.88 µM | –
COc1ccc(C2=NN(C(=O)Nc3ccc(Cl)cc3)[C@](CCO)(c3cccnc3)C2)cc1 | 55 nM | 5.7 µM | Papp A→B at 1 µM (MDR1 [8]): 5.3 ×10⁻⁶ cm/s; Papp B→A at 1 µM (MDR1 [9]): 90 ×10⁻⁶ cm/s; solubility [2]: 27 µg/mL (≈ 59.9 µM); efflux ratio (MDR1 [10]): 17; solubility [4]: 14 µg/mL (≈ 31 µM)

SMILES | IC50 [1] | IC50 [3] | other results
O=C(Nc1ccc(F)cc1)N1N=C(c2ccncc2)C[C@H]1c1ccc(F)cc1 | 21 nM | 5.4 µM | –
O=C(NC1CCCCC1)N1N=C(c2ccc(Br)cc2)CC1c1ccc(F)cc1 (stereo not given) | 316 nM | 1.34 µM | –
COc1ccc([C@]2(CCO)CC(c3cccnc3)=NN2C(=O)Nc2ccc(Br)cc2)cc1 | 33 nM | 4.8 µM | –
O=C(Nc1ccc(F)cc1)N1N=C(c2ccccc2)CC1(CCO)c1ccccc1 (stereo not given) | 120 nM | 1.94 µM | –
Cc1ccc(C2(CCN(C)C)CC(c3ccccc3)=NN2C(=O)Nc2ccc(F)cc2)cc1 (stereo not given) | 240 nM | 2.2 µM | solubility [2]: 42 µg/mL (≈ 94.5 µM); solubility [4]: 30 µg/mL (≈ 67.5 µM)
CN(C)CCOc1ccc(C2(CCO)CC(c3ccccc3)=NN2C(=O)Nc2ccc(F)cc2)cc1 (stereo not given) | > 5300 nM | > 10 µM | –
CC(C)(C)NC(=O)CN1CCC(CNC(=O)c2cc(F)cc(Cl)c2)CC1 [ULIXACALTAMIDE] | 73 nM | – | IC50 [5]: 86 nM; IC50 [6]: 37 nM
CS(=O)(=O)c1ccc(C2CC(c3ccccc3)=NN2C(=O)Nc2ccc(F)cc2)cc1 (stereo not given) | 40 nM | > 10 µM | solubility [2]: < 1 µg/mL; solubility [4]: < 1 µg/mL
COc1ccc(C2(CCO)CC(c3cccnc3)=NN2C(=O)Nc2ccc(Br)cc2)cc1 (stereo not given) | 140 nM | > 10 µM | –
O=C(Nc1ccc(F)cc1)N1N=C(c2ccc(Br)cc2)CC1c1ccc(F)cc1 (stereo not given) | 16 nM | > 10 µM | solubility [2]: < 1 µg/mL
O=C(Nc1ccc(F)cc1)N1N=C(c2cc[n+]([O-])cc2)CC1c1ccc(F)cc1 (stereo not given) | 110 nM | > 10 µM | –
O=C(c1ccccc1)N1N=C(c2ccc(Br)cc2)CC1c1ccc(F)cc1 (stereo not given) | 5390 nM | > 10 µM | –
COCC1(c2ccc(C)cc2)CC(c2ccccc2)=NN1C(=O)Nc1ccc(F)cc1 (stereo not given) | 350 nM | > 10 µM | –
CC1CC(c2ccccc2)=NN1C(=O)Nc1ccc(F)cc1 (stereo not given) | 410 nM | 3.9 µM | –
O=C(Nc1ccc(F)cc1)N1N=C(c2ccccc2)CC1(CO)c1ccc(F)cc1 (stereo not given) | 70 nM | 2.65 µM | solubility [4]: 2 µg/mL (≈ 4.91 µM)
Cc1ccc(C2(CCN3CCN(C)CC3)CC(c3ccccc3)=NN2C(=O)Nc2ccc(F)cc2)cc1 (stereo not given) | 690 nM | 3.6 µM | solubility [2]: 477 µg/mL (≈ 955 µM); solubility [4]: 158 µg/mL (≈ 316 µM)
O=C(Nc1ccccc1F)N1N=C(c2ccc(Br)cc2)CC1c1ccc(F)cc1 (stereo not given) | > 10000 nM | > 10 µM | solubility [2]: < 1 µg/mL; solubility [4]: < 1 µg/mL
CC1=NN(C(=O)Nc2ccc(F)cc2)C(c2ccc(F)cc2)C1 (stereo not given) | 900 nM | > 10 µM | –
